Changes are numbered by the printed parent chain.
Tests used:
[1] = biological target: T1, nitrate reductase (NarB) (Synechococcus elongatus, UniProt P39458, R84K); experiment: spectral perturbation titration; format: binding
T1 sequence (P39458 15-729 R84K): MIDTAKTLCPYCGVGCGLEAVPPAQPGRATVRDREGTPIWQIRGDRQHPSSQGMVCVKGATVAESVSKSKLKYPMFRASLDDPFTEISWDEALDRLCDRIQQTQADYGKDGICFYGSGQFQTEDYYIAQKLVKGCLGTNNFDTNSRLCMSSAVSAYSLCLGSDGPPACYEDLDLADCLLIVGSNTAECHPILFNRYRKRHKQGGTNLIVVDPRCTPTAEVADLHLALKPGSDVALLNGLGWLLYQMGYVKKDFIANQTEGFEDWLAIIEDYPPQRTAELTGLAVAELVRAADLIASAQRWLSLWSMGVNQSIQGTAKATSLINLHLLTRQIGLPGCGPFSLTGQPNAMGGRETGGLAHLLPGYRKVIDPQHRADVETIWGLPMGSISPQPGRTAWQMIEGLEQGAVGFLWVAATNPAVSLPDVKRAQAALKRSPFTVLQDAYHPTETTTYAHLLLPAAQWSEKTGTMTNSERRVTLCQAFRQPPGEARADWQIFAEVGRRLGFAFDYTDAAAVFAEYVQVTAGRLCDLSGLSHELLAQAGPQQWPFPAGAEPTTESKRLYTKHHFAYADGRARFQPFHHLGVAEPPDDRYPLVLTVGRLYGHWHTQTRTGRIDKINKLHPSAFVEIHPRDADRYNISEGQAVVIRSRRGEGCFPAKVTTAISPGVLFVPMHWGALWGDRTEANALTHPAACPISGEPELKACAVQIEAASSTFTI
In short: (§1)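 Single-residue NarB variants were made by site-directed mutagenesis and expressed and purified as for wild type (His6, Co affinity, DEAE, gel filtration). Complex formation with ferredoxin or nitrate was followed by difference absorbance at variant-specific wavelength pairs chosen for signal:noise. The change at saturating nitrate was taken as 100% complex. Kd came from fitting perturbation magnitude against ligand concentration to a single binding isotherm.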

[2] = biological target: T2, nitrate reductase (NarB) (Synechococcus elongatus, UniProt P39458, K144Q); experiment: spectral perturbation titration; format: binding
T2 sequence (P39458 15-729 K144Q): T1 sequence (P39458 15-729 R84K) with K70R, K130Q
In short: as §1

For `O=[N+]([O-])O` [nitrate], the Kd [1] was 6 ± 1 µM and the Kd [2] was 19 ± 6.8 µM.
